Experiments:
MCF7 = test: Growth inhibition of human MCF7 cells after 72 hrs by MTT assay; assay type: functional; conditions: MCF7, 72 h
T98G = test: Growth inhibition of pro-apoptotic stimuli-resistant human T98G cells after 72 hrs by MTT assay; assay type: functional
Method in brief: (§1)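 Cells seeded at 10,000 to 40,000 cells/mL depending on cell type and allowed to attach for 24 h. They were then cultured 72 h with or without compound (untreated control). Living cells were measured by MTT reduction to formazan, read at 570 nm against a 630 nm reference. GI50 was derived from the growth levels.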

[1] = Growth inhibition of pro-apoptotic stimuli-sensitive human Hs683 cells after 72 hrs by MTT assay; assay type: functional; conditions: Hs 683, 72 h; method in brief: as §1
SK-MEL-28 = test: Growth inhibition of pro-apoptotic stimuli-resistant human SK-MEL-28 cells after 72 hrs by MTT assay; assay type: functional; conditions: SK-MEL-28, 72 h; method in brief: as §1
PC-3 = test: Growth inhibition of human PC3 cells after 72 hrs by MTT assay; assay type: functional; conditions: PC-3, 72 h
A549 = test: Growth inhibition of pro-apoptotic stimuli-resistant human A549 cells after 72 hrs by MTT assay; assay type: functional; conditions: A549, 72 h; method in brief: as §1
[2] = Growth inhibition of pro-apoptotic stimuli-resistant human U373 cells after 72 hrs by MTT assay; assay type: functional, U-373MG ATCC; conditions: U373 MG; method in brief: as §1
B16-F10 = test: Growth inhibition of pro-apoptotic stimuli-sensitive mouse B16F10 cells after 72 hrs by MTT assay; assay type: functional; conditions: B16-F10, 72 h; method in brief: as §1
[3] = Chemical stability of the compound at pH 5 to 7.4; assay type: physicochemical; conditions: buffer

| GI50 (MCF7) | GI50 (SK-MEL-28) | GI50 (PC-3) | GI50 (A549) | GI50 (B16-F10) | Stability [3] | SMILES | GI50 (T98G) | GI50 [1] | GI50 [2] |
| --- | --- | --- | --- | --- | --- | --- | --- | --- | --- |
| > 100 µM | 99 µM | > 100 µM | 36 µM | 75 µM |  | CC(=O)O[C@H]1[C@H]2c3cc4c(cc3C(=O)N3CCC(=C[C@@H]1OC(C)=O)[C@H]23)OCO4 | 32 µM | 49 µM | 39 µM |
| 50 µM | > 100 µM | 33 µM | 23 µM | 20 µM |  | CC(=O)Oc1cc2c3c(c1)c1cc4c(cc1c(=O)n3CC2)OCO4 | 29 µM | 20 µM | 21 µM |
| > 100 µM | > 100 µM | > 100 µM | > 100 µM | 86 µM |  | CC(=O)O[C@@H]1[C@@H](OC(C)=O)[C@H](O)[C@@]2(O)CCN3C(=O)c4cc5c(cc4[C@H]1[C@H]32)OCO5 | > 100 µM | > 100 µM | > 100 µM |
| > 100 µM | > 100 µM | > 100 µM | > 100 µM | > 100 µM |  | O=C1c2cc3c(cc2[C@@H]2[C@H](O)[C@@H](O)C=C4CCN1[C@H]42)OCO3 | > 100 µM | > 100 µM | > 100 µM |
| 5 µM | 4 µM | 5 µM | 32 µM | 8 µM |  | O=C(O[C@H]1[C@H]2c3cc4c(cc3CN3CCC(=C[C@@H]1O)[C@H]23)OCO4)c1ccccc1 | 32 µM | 4 µM | 0.6 µM |
| 9 µM | > 100 µM | 48 µM | 44 µM | 38 µM |  | O=c1c2cc3c(cc2c2cc(O)cc4c2n1CC4)OCO3 | 41 µM | 40 µM | 49 µM |
| 35 µM | 47 µM | > 100 µM | 57 µM | 30 µM |  | CC(=O)O[C@H]1[C@H]2c3cc4c(cc3C(=S)N3CCC(=C[C@@H]1OC(C)=O)[C@H]23)OCO4 | 57 µM | 52 µM | 46 µM |
| 96 µM | > 100 µM | > 100 µM | > 100 µM | > 100 µM |  | O=C1c2cc3c(cc2[C@@H]2[C@H](O)[C@@H](O)[C@H](O)[C@@]4(O)CCN1[C@@H]24)OCO3 | > 100 µM | > 100 µM | > 100 µM |
| > 100 µM | > 100 µM | > 100 µM | > 100 µM | 83 µM |  | O[C@@H]1[C@@H](O)[C@H](O)[C@@]2(O)CCN3Cc4cc5c(cc4[C@H]1[C@H]32)OCO5 | > 100 µM | > 100 µM | > 100 µM |
| > 100 µM | > 100 µM | > 100 µM | > 100 µM | > 100 µM |  | CC(=O)O[C@@H]1[C@@H](OC(C)=O)[C@H](OC(C)=O)[C@@]2(O)CCN3C(=O)c4cc5c(cc4[C@H]1[C@H]32)OCO5 | > 100 µM | > 100 µM | > 100 µM |
| > 100 µM | > 100 µM | > 100 µM | > 100 µM | 83 µM |  | CC(=O)O[C@@H]1[C@@H](OC(C)=O)[C@H](OC(C)=O)C2=CCN3C(=O)c4cc5c(cc4[C@H]1[C@@H]23)OCO5 | > 100 µM | > 100 µM | > 100 µM |
| > 100 µM | > 100 µM | > 100 µM | > 100 µM | > 100 µM |  | O=C1c2cc3c(cc2[C@@H]2[C@H](O)[C@@H](O)[C@H](O)C4=CCN1[C@H]42)OCO3 | > 100 µM | > 100 µM | > 100 µM |
| 36 µM | 10 µM | 12 µM | 7 µM | 5 µM |  | CC(C)(C)C(=O)O[C@H]1C=C2CCN3Cc4cc5c(cc4[C@H]([C@@H]1O)[C@@H]23)OCO5 | 12 µM | 15 µM | 9 µM |
| 24 µM | 26 µM | 18 µM | 15 µM | 22 µM |  | CC(C)[Si](O[C@H]1C=C2CCN3Cc4cc5c(cc4[C@H]([C@@H]1O)[C@@H]23)OCO5)(C(C)C)C(C)C | 11 µM | 22 µM | 13 µM |
| 20 µM | 29 µM | 11 µM | 54 µM | 24 µM |  | O=C(O[C@H]1[C@H]2c3cc4c(cc3CN3CCC(=C[C@@H]1OC(=O)c1ccccc1)[C@H]23)OCO4)c1ccccc1 | 54 µM | 10 µM | 1 µM |
| 23 µM | 60 µM | 34 µM | 70 µM | 21 µM |  | O=C(O[C@H]1C=C2CCN3Cc4cc5c(cc4[C@H]([C@@H]1O)[C@@H]23)OCO5)c1ccccc1 | 70 µM | 6 µM | 1 µM |
| 25 µM | 38 µM | 20 µM | 9 µM | 38 µM |  | CCCCCCCCCCCCCCCC(=O)O[C@H]1[C@H]2c3cc4c(cc3CN3CCC(=C[C@@H]1O[Si](C(C)C)(C(C)C)C(C)C)[C@H]23)OCO4 | 3 µM | 21 µM | 13 µM |
| 27 µM | 34 µM | 26 µM | 18 µM | 30 µM |  | CC(=O)O[C@H]1[C@H]2c3cc4c(cc3CN3CCC(=C[C@@H]1O[Si](C(C)C)(C(C)C)C(C)C)[C@H]23)OCO4 | 6 µM | 36 µM | 15 µM |
| 32 µM | 35 µM | 29 µM | 26 µM | 28 µM | 3 days | CCCCCCCCCCCCCCCC(=O)O[C@H]1[C@H]2c3cc4c(cc3CN3CCC(=C[C@@H]1O)[C@H]23)OCO4 | 7 µM | 27 µM | 24 µM |
| 38 µM | 34 µM | 26 µM | 23 µM | 23 µM | 3 days | CCCCCCCCCCCCCCCCCC(=O)O[C@H]1[C@H]2c3cc4c(cc3CN3CCC(=C[C@@H]1O)[C@H]23)OCO4 | 16 µM | 24 µM | 8 µM |
| 74 µM | > 100 µM | 97 µM | 67 µM | 57 µM |  | O[C@H]1C=C2CCN3Cc4cc5c(cc4[C@H]([C@@H]1OCc1ccccc1)[C@@H]23)OCO5 | 34 µM | 80 µM | 50 µM |
| 27 µM | > 100 µM | > 100 µM | 96 µM | 34 µM |  | O=c1c2cc3c(cc2c2cccc4ccn1c42)OCO3 | 96 µM | 19 µM | 27 µM |
| 7 µM | 21 µM | 21 µM | 18 µM | 5 µM |  | CC(=O)Oc1cc2ccn3c(=O)c4cc5c(cc4c(c1)c23)OCO5 | 18 µM | 14 µM | 5 µM |
| 5 µM | 20 µM | 22 µM | 3 µM | 4 µM |  | CC(C)(C)OC(=O)O[C@H]1[C@H]2c3cc4c(cc3CN3CCC(=C[C@@H]1OC(=O)OC(C)(C)C)[C@H]23)OCO4 | 4 µM | 9 µM | 4 µM |
| > 100 µM | > 100 µM | > 100 µM | > 100 µM | 79 µM |  | CCOC(=O)C[C@@]12C=C[C@@H](OC(C)=O)[C@H]3c4cc5c(cc4CN(CC1)[C@@H]32)OCO5 | > 100 µM | > 100 µM | > 100 µM |
| 4 µM | 3 µM | 3 µM | 3 µM | 43 µM |  | CC(=O)O[C@H]1[C@H]2c3cc4c(cc3CN3CCC(=C[C@@H]1O)[C@H]23)OCO4 | 2 µM | 11 µM | 4 µM |
| 16 µM | 33 µM | 38 µM | 24 µM | 8 µM |  | O=c1c2cc3c(cc2c2cccc4c2n1CC4)OCO3 | 24 µM | 14 µM | 4 µM |
| 22 µM | 43 µM | 41 µM | 4 µM | 29 µM |  | CCC(=O)O[C@H]1[C@H]2c3cc4c(cc3CN3CCC(=C[C@@H]1OC(=O)CC)[C@H]23)OCO4 | 0.6 µM | 8 µM | 3 µM |
| 35 µM | > 100 µM | 92 µM | 4 µM | 16 µM |  | O=C1C=C2CCN3Cc4cc5c(cc4[C@H]([C@@H]1O)[C@@H]23)OCO5 | 38 µM | 3 µM | 45 µM |
| 4 µM | 4 µM | 4 µM | 0.9 µM | 2 µM |  | O[C@H]1[C@H]2c3cc4c(cc3CN3CCC(=C[C@@H]1O)[C@H]23)OCO4 [LYCORINE] | 3 µM | 0.9 µM | 3 µM |

Reference: ChEMBL document CHEMBL1921724, “In search of a cytostatic agent derived from the alkaloid lycorine: synthesis and growth inhibitory properties of lycorine derivatives” (Bioorg Med Chem, 2011)
